Data as given in ChEMBL document CHEMBL3745659, “Synthesis and Characterization of 4,11-Diaminoanthra[2,3-b]furan-5,10-diones: Tumor Cell Apoptosis through tNOX-Modulated NAD(+)/NADH Ratio and SIRT1” (J Med Chem, 2015).
Calls of active or inactive are those of the source. The rule behind the calls is not given here.

How the values were obtained:
[1] = tested on: AGS; test: Induction of apoptosis in human AGS cells after 24 hrs by annexin V-FITC staining-based flow cytometric analysis; format: functional, cell-based
Summary of the method: (§1)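 AGS cells exposed to compound for 24 h; Annexin V-FITC staining and flow cytometry used to give percentage of apoptotic cells; mean ± S.E. from at least three independent experiments.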

[2] = Drug uptake in human K562/4 cells at 3 uM incubated for 2 hrs in presence of verapamil by flow cytometric analysis; format: ADME, cell-based; conditions: k562/4, 2 h
Summary of the method: (§2)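 K562 and K562/4 cells incubated 2 h with 3 µM compound; uptake measured by flow cytometry as ratios (arbitrary units) of mean fluorescence channels of the histograms; verapamil (10 µM), a Pgp transport blocker, added 30 min before compound where used.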

[3] = tested on: K562; test: Drug uptake in human K562 cells at 3 uM incubated for 2 hrs in presence of verapamil by flow cytometric analysis; format: ADME, cell-based; conditions: k562, 2 h; summary of the method: as §2
[4] = target: T1, DNA topoisomerase 1 (Homo sapiens) (UniProt P11387); test: Inhibition of Top1 (unknown origin)-mediated relaxation of pBR322 DNA at 0.5 uM incubated for 30 mins by ethidium bromide staining-based gel electrophoresis assay
T1 sequence (whole entry): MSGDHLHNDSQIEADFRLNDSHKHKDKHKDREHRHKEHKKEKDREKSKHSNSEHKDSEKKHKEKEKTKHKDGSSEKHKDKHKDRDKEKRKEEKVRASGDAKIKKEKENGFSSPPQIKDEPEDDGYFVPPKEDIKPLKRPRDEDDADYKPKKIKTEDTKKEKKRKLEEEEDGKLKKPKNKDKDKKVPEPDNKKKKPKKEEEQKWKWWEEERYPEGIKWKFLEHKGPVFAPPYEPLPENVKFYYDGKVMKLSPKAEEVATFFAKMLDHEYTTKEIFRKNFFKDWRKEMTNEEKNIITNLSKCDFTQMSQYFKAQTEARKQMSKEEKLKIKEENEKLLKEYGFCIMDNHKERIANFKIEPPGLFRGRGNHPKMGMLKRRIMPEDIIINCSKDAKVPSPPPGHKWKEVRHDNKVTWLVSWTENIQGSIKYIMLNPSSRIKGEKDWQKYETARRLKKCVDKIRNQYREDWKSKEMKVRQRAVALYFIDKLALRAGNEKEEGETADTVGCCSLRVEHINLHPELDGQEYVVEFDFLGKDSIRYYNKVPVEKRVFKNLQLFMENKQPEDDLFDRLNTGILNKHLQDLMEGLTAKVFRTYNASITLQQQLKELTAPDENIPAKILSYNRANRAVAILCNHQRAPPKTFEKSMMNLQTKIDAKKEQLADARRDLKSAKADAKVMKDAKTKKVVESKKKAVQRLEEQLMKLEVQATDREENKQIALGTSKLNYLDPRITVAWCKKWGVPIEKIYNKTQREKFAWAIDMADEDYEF
Summary of the method: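 Supercoiled pBR322 plasmid treated with Top1 without drug or with compound at 0.5, 2.5 or 10 µM; camptothecin as reference; relaxation assessed by gel electrophoresis.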

[5] = tested on: Calf thymus DNA; test: Binding affinity to calf thymus double stranded DNA assessed as number of base pairs covered by one molecule of compound by spectrophotometric titration method; format: nucleic-acid assay; conditions: Bos taurus
[6] = tested on: HeLa; test: Antiproliferative activity against human HeLa cells after 72 hrs by MTT assay; format: functional, cell-based
[7] = target: T2, Ecto-NOX disulfide-thiol exchanger 2 (Homo sapiens) (UniProt Q16206); test: Inhibition of tNOX in human AGS cells assessed as decrease in intracellular NAD+/NADH ratio in human AGS cells at 5 uM incubated for 5 mins
T2 sequence (whole entry): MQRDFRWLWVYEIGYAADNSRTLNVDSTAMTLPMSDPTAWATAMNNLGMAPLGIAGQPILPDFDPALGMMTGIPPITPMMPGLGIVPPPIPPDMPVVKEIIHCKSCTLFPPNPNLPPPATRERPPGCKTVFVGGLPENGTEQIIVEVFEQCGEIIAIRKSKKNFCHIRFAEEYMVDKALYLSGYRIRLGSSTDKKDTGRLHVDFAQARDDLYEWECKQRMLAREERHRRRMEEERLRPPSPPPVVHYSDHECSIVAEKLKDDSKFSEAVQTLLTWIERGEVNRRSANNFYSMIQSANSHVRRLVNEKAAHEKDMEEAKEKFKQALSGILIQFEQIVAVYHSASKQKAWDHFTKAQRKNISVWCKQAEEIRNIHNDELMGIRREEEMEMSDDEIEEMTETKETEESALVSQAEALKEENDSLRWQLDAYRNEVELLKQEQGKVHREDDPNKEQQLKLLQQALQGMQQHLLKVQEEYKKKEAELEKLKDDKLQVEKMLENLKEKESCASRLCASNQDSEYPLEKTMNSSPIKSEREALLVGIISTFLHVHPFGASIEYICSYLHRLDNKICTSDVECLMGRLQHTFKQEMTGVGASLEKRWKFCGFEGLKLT

[8] = tested on: AGS; test: Induction of apoptosis in human AGS cells assessed as late apoptotic cells at 1 uM after 24 hrs by annexin V-FITC staining-based flow cytometric analysis (Rvb=0.3%); format: functional; summary of the method: as §1
[9] = tested on: AGS; test: Downregulation of tNOX protein level in human AGS cells at 0.1 to 0.5 uM after 24 hrs by Western blot analysis; format: functional, cell-based
[10] = tested on: AGS; test: […] in human AGS cells assessed as upregulation of E-Cad after 24 hrs by Western blot analysis; format: functional, cell-based
[11] = tested on: CCRF-CEM; test: Antiproliferative activity against human CEM cells after 72 hrs by MTT assay; format: functional, cell-based
[12] = tested on: AGS; test: Induction of apoptosis in human AGS cells assessed as early apoptotic cells at 0.1 uM after 24 hrs by annexin V-FITC staining-based flow cytometric analysis (Rvb=7.2%); format: functional; summary of the method: as §1

Drug uptake [2]: Active
Drug uptake [3]: Active
inhibition [4]: Active
Activity [5]: 3
IC50 [6]: 170 nM
inhibition [7]: Active
IC50 [11]: 190 nM
Structure (SMILES): CNCCNc1c2c(c(NCCNC)c3occc13)C(=O)c1ccccc1C2=O
Activity [1]: Dose-dependent effect
Activity [8]: 1.3%
Activity [9]: Active
Activity [10]: Active
Activity [12]: 25.1%
